Measurements taken from ChEMBL document CHEMBL1139409, “Pestalachlorides A-C, antifungal metabolites from the plant endophytic fungus Pestalotiopsis adusta” (Bioorg Med Chem, 2008).
≈ marks a conversion by molar mass, not a printed value.

Legend:
Assay type in all cases: functional, organism-based
Fusarium culmorum = assay: Antifungal activity against Fusarium culmorum by Almar blue assay
Method in brief: (§1)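 Plant pathogen strains from CGMCC, maintained on potato dextrose agar; inocula from broth cultures grown 25 °C for 48 h, final suspension 1 × 10^4 hyphae/mL. Samples from 10 mg/mL DMSO stock, serially diluted, in triplicate, with alamar blue indicator; incubated 28 °C for 48 h, fluorescence read at Ex/Em 544/590 nm. Inhibition rate plotted against concentration to give IC50 and MIC; NCCLS-based method.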

Fusarium graminearum = assay: Antifungal activity against Gibberella zeae by Almar blue assay; method in brief: as §1
Verticillium albo-atrum = assay: Antifungal activity against Verticillium albo-atrum by Almar blue assay; method in brief: as §1

SMILES | IC50 (Fusarium culmorum) | MIC (Fusarium culmorum) | IC50 (Fusarium graminearum) | MIC (Fusarium graminearum) | IC50 (Verticillium albo-atrum) | MIC (Verticillium albo-atrum)
COc1c(Cl)c(C)c(Cl)c(O)c1C1NC(=O)c2c(O)cc(O)c(CC=C(C)C)c21 (racemic) [PESTALACHLORIDE A] | 0.89 µM | 7.2 µM (≈ 3.16 µg/mL) | 54.4 µM | 114 µM (≈ 50.1 µg/mL) | 58.3 µM | 114 µM (≈ 50.1 µg/mL)
COc1c(Cl)c(C)c(Cl)c2c1[C@H]1c3c(C=O)c(O)cc(O)c3C[C@@H]1C(C)(C)O2 (racemic) [PESTALACHLORIDE C] | > 118 µM | > 237 µM | > 118 µM | > 237 µM | > 118 µM | > 237 µM
CC(C)=CCc1c(O)cc(O)c2c1C(=O)c1c(O)c(Cl)c(C)c(Cl)c1OC2 [PESTALACHLORIDE B] | 4.7 µM | 49 µM (≈ 20.1 µg/mL) | 1.1 µM | 12.2 µM (≈ 4.99 µg/mL) | 7.9 µM | 12.2 µM (≈ 4.99 µg/mL)
